Laboratory results taken from ChEMBL document CHEMBL5705892, “MK-2206, an allosteric Akt inhibitor, enhances antitumor efficacy by standard chemotherapeutic agents or molecular targeted drugs in vitro and in vivo” (Mol Cancer Ther, 2010).
Active and inactive are the calls of the source. The calls are words filed in the database; no cut-off is given here.

Tests used:
NCI-H460 [1] = assay: Antiproliferative activity against human NCI-H460 cells assessed as reduction in cell proliferation measured after 72 hrs by celltiter-glo assay; format: functional, cell-based; conditions: NCI-H460, 72 h
A-431 = assay: Synergistic antiproliferative activity against human A-431 cells assessed as combination index at ED50 measured after 72 hrs in presence of erlotinib by celltiter-glo assay; format: functional
Method in brief: (§1)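 Cells were seeded at 2–3 × 10³ per well in RPMI 1640 with 10% FBS. At 24 h, MK-2206 and the partner drug were added simultaneously at constant concentration ratios spanning each agent's IC₅₀, for 72 h. Growth was read as cellular ATP by CellTiter-Glo. CI was taken from median-effect plots of each agent alone and in combination (Chou–Talalay), at ED₅₀, ED₇₅ and ED₉₀.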

MDA-MB-468 = assay: Synergistic antiproliferative activity against human MDA-MB-468 cells assessed as combination index at ED50 measured after 72 hrs in presence of lapatinib by celltiter-glo assay; format: functional
Method in brief: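 Cells grown in RPMI 1640 with 10% heat-inactivated FBS at 37°C, 5% CO₂. Seeded at 2 to 3 × 10³ per well; drugs added 24 h later. […] Viability read as cellular ATP by CellTiter-Glo. CI calculated by Chou–Talalay from median-effect plots at ED50, ED75 and ED90.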

NCI-H23 = assay: Synergistic antiproliferative activity against human NCI-H23 cells assessed as fold change in erlotinib IC50 at 1 umol/L measured after 72 hrs in presence of erlotinib by celltiter-glo assay relative to erlotinib alone; format: functional; conditions: dose 1 µmol/L
NCI-H1299 = assay: Synergistic antiproliferative activity against human NCI-H1299 cells assessed as fold change in erlotinib IC50 at 1 umol/L measured after 72 hrs in presence of erlotinib by celltiter-glo assay relative to erlotinib alone; format: functional; conditions: dose 1 µmol/L
NCI-H292 = assay: Induction of apoptosis in human NCI-H292 cells assessed as increase in caspase-3/7 activity measured after 48 hrs in presence of erlotinib by caspase-glo 3/7 assay; format: functional, cell-based; conditions: dose <= 3.0 µmol/L
Method in brief: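 Caspase-3/7 activity was measured by Caspase-Glo 3/7 and expressed as fold over DMSO vehicle control. The experiment was done twice.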

[2] = biological target: RAC-alpha serine/threonine-protein kinase (Homo sapiens) (UniProt P31749); assay: Inhibition of AKT in human A-431 cells assessed as reduction in PRAS40 phosphorylation at T246 residue at 5 umol/L measured after 5 hrs by Western blot analysis; format: cell-based; conditions: dose 5.0 µmol/L
Sequence of RAC-alpha serine/threonine-protein kinase (Homo sapiens) (P31749 whole entry): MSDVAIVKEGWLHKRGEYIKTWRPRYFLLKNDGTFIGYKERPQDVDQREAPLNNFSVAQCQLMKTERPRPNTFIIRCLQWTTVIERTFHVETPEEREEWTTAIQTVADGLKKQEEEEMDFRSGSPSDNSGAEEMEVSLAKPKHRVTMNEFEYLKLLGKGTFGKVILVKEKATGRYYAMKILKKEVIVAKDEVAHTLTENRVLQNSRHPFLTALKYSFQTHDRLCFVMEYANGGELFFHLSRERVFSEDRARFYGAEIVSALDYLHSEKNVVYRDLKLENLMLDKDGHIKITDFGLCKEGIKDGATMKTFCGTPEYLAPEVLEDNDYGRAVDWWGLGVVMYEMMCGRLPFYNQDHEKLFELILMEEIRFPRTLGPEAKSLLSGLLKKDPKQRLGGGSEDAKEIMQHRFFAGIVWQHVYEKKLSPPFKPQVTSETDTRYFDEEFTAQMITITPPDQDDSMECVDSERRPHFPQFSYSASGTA
Method in brief: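 Cells were lysed in Tris-HCl pH 7.5, 150 mM NaCl, 1% Triton X-100 with protease and phosphatase inhibitors. Lysates were run on SDS-PAGE, transferred to nitrocellulose and probed with phospho-specific antibodies.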

[3] = Toxicity in human NCI-H292 cells xenografted CD-1 mouse assessed as death at 120 mg/kg, po administered 3 times per week for 2 weeks and measured during compound dosing; format: organism-based; conditions: in vivo, 336 h
Method in brief: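 NCI-H292 cells in 50% Matrigel/PBS injected s.c. into flank of female CD1-nude mice; dosing began after 2 wk at mean tumour 0.2 cm³, n = 5/group. […] Body weight and signs monitored; treatment ended day 16.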

HCC70 [4] = assay: Synergistic antiproliferative activity against lapatinib pretreated human HCC70 cells assessed as combination index at ED50 measured after 72 hrs by celltiter-glo assay; format: functional
HCC70 [5] = assay: Synergistic antiproliferative activity against human HCC70 cells assessed as combination index at ED75 treated 24 hrs prior to lapatinib and measured after 72 hrs by celltiter-glo assay; format: functional; conditions: time 96 hrs
SK-OV-3 [6] = assay: Synergistic antiproliferative activity against lapatinib pretreated human SK-OV-3 cells assessed as combination index at ED90 measured after 72 hrs by celltiter-glo assay; format: functional
HCC70 [7] = assay: Synergistic antiproliferative activity against human HCC70 cells assessed as combination index at ED90 measured after 96 hrs in presence of lapatinib by celltiter-glo assay; format: functional
HCC1954 = assay: Synergistic antiproliferative activity against human HCC1954 cells assessed as combination index at ED90 measured after 96 hrs in presence of lapatinib by celltiter-glo assay; format: functional
SK-OV-3 [8] = assay: Antitumor activity against human SK-OV-3 cells xenografted in CB17/icr SCID mouse assessed as tumor growth inhibition at 60 to 120 mg/kg, po administered 3 times per week for 2 weeks and measured twice a week during compound dosing by caliper method; format: functional, organism-based; conditions: dose 60-120 mg/kg
Method in brief: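 SK-OV-3 cells were implanted s.c. into female C.B-17/ICR-scid mice, which were randomized at 0.13 cm³, n = 5. Lapatinib (water) was given at 100 mg/kg po on days 0–4 and 7–11. MK-2206 (30% Captisol) was given at 60 or 120 mg/kg po on days 0, 2, 4, 7, 9, 11. Tumor volume by calipers twice weekly.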

BT-474 [9] = assay: Synergistic antiproliferative activity against human BT-474 cells assessed as combination index at ED50 preincubated for 24 hrs followed by compound washout and subsequent docetaxel addition and measured after 72 hrs by celltiter-glo assay; format: functional
Method in brief: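 Sequential schedule. Cells were seeded at 2 to 3 × 10³ per well in RPMI 1640 with 10% FBS and dosed 24 h after plating. They were exposed to the Akt inhibitor for 24 h, washed free of it, then given docetaxel for a further 72 h. Fixed concentration ratios spanned each agent's IC₅₀. ATP was read by CellTiter-Glo, and Chou–Talalay CI was calculated at ED50, ED75 and ED90.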

BT-474 [10] = assay: Synergistic antiproliferative activity against docetaxel pretreated human BT-474 cells assessed as combination index at ED50 measured after 72 hrs by celltiter-glo assay; format: functional
SK-BR-3 [11] = assay: Synergistic antiproliferative activity against human SK-BR-3 cells assessed as combination index at ED50 measured after 72 hrs in presence of docetaxel by celltiter-glo assay; format: functional
SK-BR-3 [12] = assay: Synergistic antiproliferative activity against human SK-BR-3 cells assessed as combination index at ED90 measured after 72 hrs in presence of docetaxel by celltiter-glo assay; format: functional
A2780 = assay: Synergistic antiproliferative activity against human A2780 cells assessed as combination index at ED50 measured after 72 hrs in presence of gemcitabine by celltiter-glo assay; format: functional; method in brief: as §1
NCI-H460 [13] = assay: Synergistic antiproliferative activity against human NCI-H460 cells assessed as combination index at ED90 measured after 72 hrs in presence of gemcitabine by celltiter-glo assay; format: functional
NCI-H1993 = assay: Synergistic antiproliferative activity against human NCI-H1993 cells assessed as combination index at ED25 to ED90 measured after 72 hrs in presence of gemcitabine by celltiter-glo assay; format: functional
UMC-11 = assay: Induction of apoptosis in human UMC-11 cells assessed as fold induction of capsase-3/7 activity measured after 24 to 48 hrs in presence of carboplatin by caspase-glo 3/7 assay; format: functional; conditions: time 24-48 hrs
NCI-H460 [14] = assay: Induction of apoptosis in human NCI-H460 cells assessed as fold induction of capsase-3/7 activity measured after 24 to 48 hrs in presence of gemcitabine by caspase-glo 3/7 assay; format: functional; conditions: time 24-48 hrs

Compound `Cl.NC1(c2ccc(-c3nc4ccn5c(=O)[nH]nc5c4cc3-c3ccccc3)cc2)CCC1` has an IC50 (NCI-H460 [1]) of 3.4 µM, a CI50 (A-431) of 0.42 and a CI50 (MDA-MB-468) of 0.42. The “Ratio IC50” value (NCI-H23) was 2.4, the “Ratio IC50” value (NCI-H1299) was over 7.9 and the Activity (NCI-H292) was “Dose-Dependent Effect”. The inhibition [2] was “Active”, the Activity [3] was “Non-Toxic” and the CI50 (HCC70 [4]) was 0.18. The CI75 (HCC70 [5]) was 0.18, the CI90 (SK-OV-3 [6]) was 0.18 and the CI90 (HCC70 [7]) was 0.18. For the same compound, the CI90 (HCC1954) was 0.18, the TGI (SK-OV-3 [8]) was “Active” and the CI50 (BT-474 [9]) was 1.6. It also gave a CI50 (BT-474 [10]) of 0.8, a CI50 (SK-BR-3 [11]) of 0.8 and a CI90 (SK-BR-3 [12]) of 0.8. It also gave a CI50 (A2780) of 0.57, a CI90 (NCI-H460 [13]) of 0.56 and a CI (NCI-H1993) of 0.14. The “fold change (FC)” value (UMC-11) was 1.1 and the “fold change (FC)” value (NCI-H460 [14]) was 1.6.
